Assay results as given in paper PMC10247892 (Biomedicine & Pharmacotherapy, 2023).
Entries after “also recorded” stand apart in the source; their conditions may differ.

Assays:
[1] = test system: SARS-CoV-2 NanoLuc replicative competent reporter virus; set-up: species or system golden Syrian hamsters; conditions: hamster, in vivo
[2] = target: SARS-CoV-2 3CL main protease (MBP-tagged) (Severe acute respiratory syndrome coronavirus 2, UniProt P0DTD1); format: biochemical; conditions: increasing concentrations
Calu-3 cells = assay: Lipidomic analysis of Calu-3 cells after MβCD treatment; format: cell-based; conditions: increasing concentrations, 2 h
Outline: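 Calu-3 cells were seeded at 3 million/well and treated with 0, 0.6 or 2.5 mM test compound for 2 h at 37 °C and 5 % CO2. Plasma membrane lipid composition was then measured by lipidomics.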

Methyl-β-cyclodextrin [MβCD] was tested, and the “Nanoluciferase signal in nasal turbinates and lungs (in words)” value [1] was “no nanoluciferase signal was detected; also recorded: no sign of infection was detected”, the “Inhibition of M^pro activity (in words)” value [2] was “did not show activity” and the “Effect on phosphatidylcholine (in words)” value (Calu-3 cells) was “did not affect phosphatidylcholine”.
